From ChEMBL document CHEMBL1921716, “Discovery of N-[2-hydroxy-6-(4-methoxybenzamido)phenyl]-4- (4-methyl-1,4-diazepan-1-yl)benzamide (darexaban, YM150) as a potent and orally available factor Xa inhibitor” (J Med Chem, 2011)

Assays:
Coagulation factor X [1] = molecular target: T1, Coagulation factor X (Homo sapiens, UniProt P00742); assay: Inhibition of human factor 10A using chromogenic substrate S2222 by absorbance measurement at 405 nm
Mus musculus [2] = assay: Anticoagulant activity in mouse assessed as prothrombin time at 100 mg/kg, po measured after 0.5 hrs by coagulometric analysis relative to control; format: functional, ICR
[3] = Intrinsic clearance in CD1 mouse liver microsomes assessed as compound remaining at 0.2 uM after 30 mins; format: ADME, Microsome
[4] = Effective permeability of the compound after 2 hrs by PAMPA at pH 6.5; format: ADME; settings: read-out: Peff
Outline: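 Compound from a 10 mM DMSO stock was diluted to a final concentration of about 50 μM in buffer containing 10% DMSO. Donor was pH 6.5 and acceptor pH 7.4, separated by a filter coated with 20% lecithin in dodecane. Plates were incubated 2 h at 25 °C in saturated humidity. Both compartments were quantified by UV at 270–400 nm against standards, with mass balance, to give Pe (n = 2).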

Plasma [5] = assay: Anticoagulant activity in mouse plasma assessed as concentration required to double the clotting time by coagulometric analysis; format: functional
Outline: (§1)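 Citrated blood was spun at 3000 rpm for 10 min to give platelet-poor plasma, stored at −40 °C. Prothrombin time was read on a coagulometer at 37 °C with thromboplastin and compared with a distilled-water control. CT2 (concentration doubling clotting time) was estimated from each concentration–response curve. Each measurement was done three times and reported as the mean.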

Mus musculus [6] = assay: Anticoagulant activity in mouse assessed as prothrombin time at 100 mg/kg, po measured after 2 hrs by coagulometric analysis relative to control; format: functional, ICR
Prothrombin = Prothrombin (Homo sapiens, UniProt P00734); assay: Inhibition of human thrombin using chromogenic substrate S2238 by dixon plot analysis
Outline: (§2)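 Human enzymes were used at final concentrations of 4.2 mU/mL FXa, 0.20 U/mL thrombin, 1.0 U/mL trypsin and 1.7 mU/mL plasma kallikrein. Substrates were S-2222 (FXa, trypsin), S-2238 (thrombin) and S-2302 (kallikrein). Reactions were started by adding enzyme, and hydrolysis was followed at 405 nm at 37 °C. Mode of inhibition came from Lineweaver–Burk plots and Ki from Dixon plots at several substrate concentrations. Values are means of four determinations.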

Rattus norvegicus [7] = assay: AUC (0 to 24 hrs) in F344/DuCrlCrlj rat at 100 mg/kg, po assessed as 3-[(4-methoxybenzoyl)amino]-2-{[4-(4-methyl-1,4-diazepan- 1-yl)benzoyl]amino}phenyl beta-D-glucopyranosiduronic acid level after 24 hrs by LC-MS/MS analysis; format: ADME, organism-based, Plasma; parameters: time < 24 hr, dose 100 mg/kg, route oral; settings: in vivo
Outline: (§3)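 Male F344/DuCrlCrlj rats, 6 weeks old and nonfasted, received a single oral dose of 100 mg/kg as the monomaleate salt suspended in 0.5% methylcellulose, dose given as free form. Three rats per time point were bled at 0.5, 1, 2, 4, 8 and 24 h. Plasma was deproteinized with acetonitrile containing internal standards, and parent and glucuronide were measured by LC-MS/MS.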

Plasma kallikrein = Plasma kallikrein (Homo sapiens, UniProt P03952); assay: Inhibition of human plasma kallikrein using chromogenic substrate S2302 by dixon plot analysis
Outline: as §2

Coagulation factor X [8] = molecular target: T1, Coagulation factor X; assay: Inhibition of human factor 10A using chromogenic substrate S2222 by dixon plot analysis
Outline: as §2

Rattus norvegicus [9] = assay: Tmax in F344/DuCrlCrlj rat at 100 mg/kg, po assessed as 3-[(4-methoxybenzoyl)amino]-2-{[4-(4-methyl-1,4-diazepan- 1-yl)benzoyl]amino}phenyl beta-D-glucopyranosiduronic acid level after 24 hrs by LC-MS/MS analysis; format: ADME, organism-based; parameters: dose 100 mg/kg, route oral; settings: in vivo
Outline: as §3

Rattus norvegicus [10] = assay: Cmax in F344/DuCrlCrlj rat at 100 mg/kg, po assessed as 3-[(4-methoxybenzoyl)amino]-2-{[4-(4-methyl-1,4-diazepan- 1-yl)benzoyl]amino}phenyl beta-D-glucopyranosiduronic acid level after 24 hrs by LC-MS/MS analysis; format: ADME, organism-based; parameters: dose 100 mg/kg, route oral; settings: in vivo
Outline: as §3

Plasma [11] = assay: Anticoagulant activity in human plasma assessed as concentration required to double the clotting time by coagulometric analysis; format: functional
Outline: as §1

Trypsin = Trypsin (Homo sapiens, UniProt P07477+P07478+P35030); assay: Inhibition of human trypsin using chromogenic substrate S2222 by dixon plot analysis plot; format: protein assay
Outline: as §2

[12] = Tmax in F344/DuCrlCrlj rat at 100 mg/kg, po; format: ADME, organism-based; parameters: dose 100 mg/kg, route oral; settings: in vivo
Outline: as §3

[13] = Cmax in F344/DuCrlCrlj rat at 100 mg/kg, po; format: ADME, organism-based; parameters: dose 100 mg/kg, route oral; settings: in vivo
Outline: as §3

[14] = AUC (0 to 24 hrs) in F344/DuCrlCrlj rat at 100 mg/kg, po; format: ADME, organism-based; parameters: time < 24 hr, dose 100 mg/kg, route oral; settings: plasma
Outline: as §3

T1 sequence (P00742 41-179 limits assumed): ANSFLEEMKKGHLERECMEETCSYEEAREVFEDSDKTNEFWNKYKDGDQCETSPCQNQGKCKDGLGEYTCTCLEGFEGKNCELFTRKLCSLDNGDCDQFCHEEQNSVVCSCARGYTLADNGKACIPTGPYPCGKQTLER
T1 sequence (P00742 235-488 limits assumed): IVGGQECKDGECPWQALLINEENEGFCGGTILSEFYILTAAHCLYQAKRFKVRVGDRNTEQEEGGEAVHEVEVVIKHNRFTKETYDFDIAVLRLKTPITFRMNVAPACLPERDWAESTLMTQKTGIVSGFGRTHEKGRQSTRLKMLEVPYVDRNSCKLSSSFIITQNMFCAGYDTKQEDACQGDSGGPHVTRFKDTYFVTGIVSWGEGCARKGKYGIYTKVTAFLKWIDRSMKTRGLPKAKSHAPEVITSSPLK
Plasma kallikrein, sequence (P03952 20-390 limits assumed): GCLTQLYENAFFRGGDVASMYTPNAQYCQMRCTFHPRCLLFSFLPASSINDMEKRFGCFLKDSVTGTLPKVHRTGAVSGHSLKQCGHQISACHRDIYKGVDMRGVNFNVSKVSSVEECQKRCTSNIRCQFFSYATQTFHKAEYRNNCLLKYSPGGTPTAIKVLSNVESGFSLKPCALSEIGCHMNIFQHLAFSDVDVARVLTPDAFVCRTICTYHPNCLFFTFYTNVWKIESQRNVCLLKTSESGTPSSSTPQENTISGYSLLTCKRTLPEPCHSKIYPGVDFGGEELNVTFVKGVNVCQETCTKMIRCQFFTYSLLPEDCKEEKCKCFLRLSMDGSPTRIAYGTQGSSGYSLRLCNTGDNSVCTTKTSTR
Plasma kallikrein, sequence (P03952 391-638 limits assumed): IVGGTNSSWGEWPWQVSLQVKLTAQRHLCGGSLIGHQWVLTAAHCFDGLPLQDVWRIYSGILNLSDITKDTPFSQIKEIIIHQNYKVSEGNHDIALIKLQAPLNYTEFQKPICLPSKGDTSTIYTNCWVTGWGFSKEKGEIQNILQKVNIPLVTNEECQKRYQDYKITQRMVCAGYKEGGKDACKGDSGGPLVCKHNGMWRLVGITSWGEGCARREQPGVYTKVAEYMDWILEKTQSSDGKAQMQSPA

SMILES	IC50 (Coagulation factor X [1])	fold change (FC) (Mus musculus [2])	CD (Plasma [5])	fold change (FC) (Mus musculus [6])	other results
COc1ccc(C(=O)Nc2ccccc2NC(=O)c2ccc(OC)cc2)cc1	4220 nM	–	–	–	–
COc1ccc(C(=O)Nc2ccc(OC)cc2NC(=O)c2ccc(OC)cc2)cc1	6220 nM	–	–	–	–
COc1ccc(C(=O)Nc2ccccc2NC(=O)c2ccc(N3CCCN(C)CC3)cc2)cc1	103 nM	1.38	2.8 µM	1.39	CLint scaled at 0.2 µM [3]: 2050 mL/min/kg; Papp at 2 h [4]: 42 ×10⁻⁶ cm/s
COc1ccc(C(=O)Nc2ccccc2C(=O)Nc2ccc(N3CCCN(C)CC3)cc2)cc1	539 nM	–	–	–	–
COc1ccc(NC(=O)c2ccccc2NC(=O)c2ccc(N3CCCN(C)CC3)cc2)cc1	140 nM	1.02	5.9 µM	0.98	–
COc1ccc(C(=O)Nc2cccc(OC)c2NC(=O)c2ccc(N3CCCN(C)CC3)cc2)cc1	62.6 nM	1.5	3.7 µM	1.32	CLint scaled at 0.2 µM [3]: 2200 mL/min/kg; Papp at 2 h [4]: 47.5 ×10⁻⁶ cm/s
COc1ccc(C(=O)Nc2ccc(OC)cc2NC(=O)c2ccc(N3CCCN(C)CC3)cc2)cc1	73.4 nM	1.35	7.5 µM	1.38	–
COc1ccc(C(=O)Nc2cc(OC)ccc2NC(=O)c2ccc(N3CCCN(C)CC3)cc2)cc1	118 nM	1.25	7.1 µM	1.34	–
COc1ccc(C(=O)Nc2c(NC(=O)c3ccc(N4CCCN(C)CC4)cc3)cccc2OC)cc1	213 nM	–	13 µM	–	–
COc1ccc(C(=O)Nc2cccc(C(=O)O)c2NC(=O)c2ccc(N3CCCN(C)CC3)cc2)cc1	99.2 nM	1.05	9 µM	1.08	–
COc1ccc(C(=O)Nc2ccc(C(=O)O)cc2NC(=O)c2ccc(N3CCCN(C)CC3)cc2)cc1	31.1 nM	1	1.7 µM	1	–
COc1ccc(C(=O)Nc2ccc(O)cc2NC(=O)c2ccc(N3CCCN(C)CC3)cc2)cc1	50.3 nM	1.04	1.4 µM	1	CLint scaled at 0.2 µM [3]: 1700 mL/min/kg; Papp at 2 h [4]: < 0.3 ×10⁻⁶ cm/s
COc1ccc(C(=O)Nc2cc(O)ccc2NC(=O)c2ccc(N3CCCN(C)CC3)cc2)cc1	157 nM	1.02	4.7 µM	1.01	–
COc1ccc(C(=O)Nc2cccc(F)c2NC(=O)c2ccc(N3CCCN(C)CC3)cc2)cc1	155 nM	1.43	4.3 µM	1.22	–
COc1ccc(C(=O)Nc2cccc(OCC(=O)O)c2NC(=O)c2ccc(N3CCCN(C)CC3)cc2)cc1	123 nM	0.99	2.8 µM	0.98	–
COc1ccc(C(=O)Nc2cccc(OCCO)c2NC(=O)c2ccc(N3CCCN(C)CC3)cc2)cc1	106 nM	1.36	3 µM	1.31	–
CSc1ccc(C(=O)Nc2cccc(O)c2NC(=O)c2ccc(N3CCCN(C)CC3)cc2)cc1	1440 nM	–	–	–	–
CN1CCCN(c2ccc(C(=O)Nc3c(O)cccc3NC(=O)c3ccc(O)cc3)cc2)CC1	6140 nM	–	–	–	–
CN1CCCN(c2ccc(C(=O)Nc3c(O)cccc3NC(=O)c3ccc(F)cc3)cc2)CC1	349 nM	–	–	–	–
CN1CCCN(c2ccc(C(=O)Nc3c(O)cccc3NC(=O)c3ccc(Cl)cc3)cc2)CC1	64.2 nM	1.42	5.3 µM	1.32	–
CN1CCCN(c2ccc(C(=O)Nc3c(O)cccc3NC(=O)c3ccc(Br)cc3)cc2)CC1	59.8 nM	1.41	6.7 µM	1.62	–
COc1ccc(C(=O)Nc2cccc(O)c2NC(=O)c2ccc(N3CCCN(C)CC3)cc2)s1	86.1 nM	2.17	3.8 µM	1.9	–
CN1CCCN(c2ccc(C(=O)Nc3c(O)cccc3NC(=O)c3ccc(Cl)s3)cc2)CC1	41.3 nM	1.48	5.8 µM	1.27	–
CN1CCCN(c2ccc(C(=O)Nc3c(O)cccc3NC(=O)c3ccc(Br)s3)cc2)CC1	41.4 nM	1.53	7.1 µM	1.22	–
COc1ccc(C(=O)Nc2cccc(O[C@@H]3O[C@H](C(=O)O)[C@@H](O)[C@H](O)[C@H]3O)c2NC(=O)c2ccc(N3CCCN(C)CC3)cc2)cc1	28.6 nM	–	2.5 µM	–	Ki (Prothrombin): > 100000 nM; AUC (Rattus norvegicus [7]): 38539.2 ng·h/mL; Ki (Plasma kallikrein): 17000 nM; CLint scaled at 0.2 µM [3]: 90.6 mL/min/kg; Papp at 2 h [4]: < 0.2 ×10⁻⁶ cm/s; Ki (Coagulation factor X [8]): 20 nM; Tmax (Rattus norvegicus [9]): 0.5 h; Cmax (Rattus norvegicus [10]): 9439.5 ng/mL; CD (Plasma [11]): 0.95 µM; Ki (Trypsin): > 100000 nM
COc1ccc(C(=O)Nc2cccc(O)c2NC(=O)c2ccc(N3CCCN(C)CC3)cc2)cc1.O=C(O)/C=C\C(=O)O	–	–	–	–	Tmax [12]: 2 h; Cmax [13]: 175 ng/mL; AUC(0-t) at 24 h [14]: 1290 ng·h/mL
COc1ccc(C(=O)Nc2cccc(O)c2NC(=O)c2ccc(N3CCCN(C)CC3)cc2)cc1 [DAREXABAN]	54.6 nM	3.49	4.1 µM	2.09	Ki (Prothrombin): > 100000 nM; Ki (Plasma kallikrein): 11000 nM; CLint scaled at 0.2 µM [3]: 1910 mL/min/kg; Papp at 2 h [4]: 30 ×10⁻⁶ cm/s; Ki (Coagulation factor X [8]): 31 nM; CD (Plasma [11]): 1.2 µM; Ki (Trypsin): > 100000 nM
